Published values pooled from the literature.
Each line is one published result; the experiments were not run side by side.
F2: Prothrombin (F2, Homo sapiens, UniProt P00734)
gag-pol protease: Gag-Pol polyprotein, protease (gag-pol, Human immunodeficiency virus type 1 group M subtype B, UniProt P04585)
CES1: Liver carboxylesterase 1 (CES1, Homo sapiens, UniProt P23141)
KCNH2: Voltage-gated inwardly rectifying potassium channel KCNH2 (KCNH2, Homo sapiens, UniProt Q12809)

`COCCC(=O)N[C@@H](CCC(N)=O)C(=O)N[C@@H](Cc1ccccc1)C(=O)N[C@@H](CCCNC(=N)N)C(=O)c1nc2ccccc2s1` has a Ki of greater than 10 µM (F2; cell-free assay).
`COc1cc2c(cc1OC)CN(CCc1ccc(NC(=O)c3cccc4c(=O)c5cccc(OC)c5[nH]c34)cc1)CC2` has a Ki of greater than 10 µM (5-hydroxytryptamine receptor 1B (HTR1B, Homo sapiens, UniProt P28222); cell-free assay).
For `COc1ccc(S(=O)(=O)N(CC(C)C)C[C@@H](O)[C@H](Cc2ccccc2)NC(=O)O[C@@H]2CCC[C@@]23CCO[C@@H](c2cc(OC)cc(OC)c2)C3)cc1`, the Ki was 0.0355 µM (gag-pol protease; enzyme activity, inhibitor).
With `NCCCCNCCCN` the Kd was 0.12 µM (tlpQ (Pseudomonas aeruginosa, UniProt Q9I0I4); binding, ITC).
`CCOC(=O)N[C@@H](CCCNC(=N)N)C(=O)N[C@@H](CCC(N)=O)C(=O)N[C@@H](Cc1ccccc1)C(=O)N[C@@H](CCCNC(=N)N)C(=O)c1nc2ccccc2s1` gave a Ki of greater than 10 µM (F2; cell-free assay).
`COc1c2c(cc3c1-c1c(cc4c(c1OC)OCO4)C[C@H](C)[C@H](C)C3)OCO2` has an IC50 of 1.4 µM (CES1; enzyme activity, inhibitor).
The Kd of `CC1=C(O)C(=O)C=C2C1=CC=C1[C@@]2(C)CC[C@@]2(C)[C@@H]3C[C@](C)(C(=O)O)CC[C@]3(C)CC[C@]12C` is reported as 2.41 µM (Aldo-keto reductase family 1 member B10 (AKR1B10, Homo sapiens, UniProt O60218); binding, BLI).
For `O=c1c2cc(Cl)ccc2[nH]c(=S)n1Cc1cccnc1`, the IC50 was greater than 10 µM (KCNH2; ion current, inhibitor, patch clamp; pH 7.4).
The IC50 of `C=CCc1ccc(O)c(-c2cc(CC=C)ccc2O)c1` is reported as 0.39 µM (CES1; enzyme activity, inhibitor).
The IC50 of `CN1CCC(CNc2ccc3ncc(-c4cccc(OC(F)(F)F)c4)n3n2)CC1` is reported as 5.04 µM (3',5'-cyclic-AMP phosphodiesterase 4D (PDE4D, Homo sapiens, UniProt Q08499); enzyme activity, inhibitor).
With `COc1ccc(S(=O)(=O)N(CC(C)C)C[C@@H](O)[C@H](Cc2ccccc2)NC(=O)O[C@@H]2CCC[C@@]23CCO[C@@H](c2ccccc2OC)C3)cc1` the Ki was 0.0167 µM (gag-pol protease; enzyme activity, inhibitor).
`CC(=O)c1c(C)c2cnc(Nc3ccc(C4CCN(CCS(C)(=O)=O)CC4)cn3)nc2n(C2CCCC2)c1=O` has an IC50 of greater than 30 µM (KCNH2; ion current, inhibitor).
With `COc1ccc(S(=O)(=O)N(CC(C)C)C[C@@H](O)[C@H](Cc2ccccc2)NC(=O)O[C@H]2CCC[C@@]23CCO[C@@H](c2cccc(OC)c2)C3)cc1` the Ki was 1.08 µM (gag-pol protease; enzyme activity, inhibitor).
The IC50 of `CCOC(=O)c1ccc(OC(=O)CCCCCN=C(N)N)cc1` is reported as 0.641 µM (Kallikrein-14 (Homo sapiens, UniProt Q9P0G3); enzyme activity, inhibitor).
`Cn1c(=O)n(CCCCN2CCC3(CC2)OCc2ccccc23)c2ccccc21` gave a Ki of 0.311 µM (Sodium-dependent dopamine transporter (Slc6a3, Rattus norvegicus, UniProt P23977); ligand displacement, radioligand; cell membranes).
